Experimental data: ChEMBL document CHEMBL3098050, “Stereoselective total synthesis of a novel regiomer of herbarumin I and its cytotoxic and antimicrobial activities” (Bioorg Med Chem Lett, 2014)
Values after ≈ are worked out from the molar mass of the structure shown.

How the values were obtained:
Raoultella planticola = experiment: Antimicrobial activity against Klebsiella planticola MTCC 530 after 18 hrs by microtitre broth dilution method; assay type: functional; settings: MTCC 530, 18 h
In short: (§1)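 Microtiter broth dilution; MIC per pathogen taken from four individual observations; ciprofloxacin as bacterial positive control.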

MDA-MB-231 = experiment: Cytotoxicity against human MDA-MB-231 cells by MTT assay; assay type: functional, cell-based
In short: (§2)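 MTT read-out (Mosmann method); absorbance dose–response curves plotted and IC50 calculated from them; each cell line's value is the mean of two independent experiments; doxorubicin as positive control.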

Bacillus subtilis = experiment: Antimicrobial activity against Bacillus subtilis MTCC 121 after 18 hrs by microtitre broth dilution method; assay type: functional; settings: MTCC 121, 18 h; in short: as §1
Staphylococcus aureus = experiment: Antimicrobial activity against Staphylococcus aureus MTCC 96 after 18 hrs by microtitre broth dilution method; assay type: functional; settings: MTCC 96, 18 h; in short: as §1
DU-145 = experiment: Cytotoxicity against human DU145 cells by MTT assay; assay type: functional, cell-based; in short: as §2
A549 = experiment: Cytotoxicity against human A549 cells by MTT assay; assay type: functional, cell-based; in short: as §2
HepG2 = experiment: Cytotoxicity against human HepG2 cells by MTT assay; assay type: functional, cell-based; in short: as §2
COLO 205 = experiment: Cytotoxicity against human COLO205 cells by MTT assay; assay type: functional, cell-based; in short: as §2
Pseudomonas aeruginosa = experiment: microbe, parasite or virus in culture; settings: MTCC 2453, 18 h
Escherichia coli = experiment: microbe, parasite or virus in culture; settings: MTCC 739, 18 h

| Compound | MIC (Raoultella planticola) | IC50 (MDA-MB-231) | MIC (Bacillus subtilis) | MIC (Staphylococcus aureus) | IC50 (DU-145) | IC50 (A549) | IC50 (HepG2) | IC50 (COLO 205) | MIC (Pseudomonas aeruginosa) | MIC (Escherichia coli) |
| --- | --- | --- | --- | --- | --- | --- | --- | --- | --- | --- |
| CCC[C@H]1OC(=O)[C@H](O)CC/C=C/C[C@@H]1O | 15.6 µg/mL (≈ 68.3 µM) | 6.2 µM | 15.6 µg/mL (≈ 68.3 µM) | 7.8 µg/mL (≈ 34.2 µM) | 8.9 µM | 8.1 µM | 9.1 µM | 5.1 µM | – | – |
| O=C(O)c1cn(C2CC2)c2cc(N3CCNCC3)c(F)cc2c1=O [CIPROFLOXACIN] | 0.9 µg/mL (≈ 2.72 µM) | – | 0.9 µg/mL (≈ 2.72 µM) | 0.9 µg/mL (≈ 2.72 µM) | – | – | – | – | 0.9 µg/mL (≈ 2.72 µM) | 0.9 µg/mL (≈ 2.72 µM) |
| COc1cccc2c1C(=O)c1c(O)c3c(c(O)c1C2=O)C[C@@](O)(C(=O)CO)C[C@@H]3O[C@H]1C[C@H](N)[C@H](O)[C@H](C)O1 [DOXORUBICIN] | – | – | – | – | 0.6 µM | – | – | 0.5 µM | – | – |
